Test [1] deals with T1, Alpha-1D adrenergic receptor (Homo sapiens, UniProt P25100).
T1 sequence (P25100 whole entry): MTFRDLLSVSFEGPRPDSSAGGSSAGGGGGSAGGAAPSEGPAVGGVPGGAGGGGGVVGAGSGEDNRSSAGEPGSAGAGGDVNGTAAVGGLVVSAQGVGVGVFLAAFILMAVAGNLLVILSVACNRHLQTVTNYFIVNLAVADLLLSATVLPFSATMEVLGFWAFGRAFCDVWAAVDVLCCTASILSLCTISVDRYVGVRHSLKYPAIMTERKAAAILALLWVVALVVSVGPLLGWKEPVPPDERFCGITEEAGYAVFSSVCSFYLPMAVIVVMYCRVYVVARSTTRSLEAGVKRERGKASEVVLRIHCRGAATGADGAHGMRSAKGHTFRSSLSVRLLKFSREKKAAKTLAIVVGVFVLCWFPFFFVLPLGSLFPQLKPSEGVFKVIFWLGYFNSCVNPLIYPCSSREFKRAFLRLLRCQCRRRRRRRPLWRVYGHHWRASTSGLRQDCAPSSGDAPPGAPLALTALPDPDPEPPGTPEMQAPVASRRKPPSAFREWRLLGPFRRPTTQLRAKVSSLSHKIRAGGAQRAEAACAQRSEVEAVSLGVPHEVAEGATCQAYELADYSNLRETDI
The experiment in a line: Displacement of [3H]prazosin from human recombinant alpha1D adrenoceptor expressed in CHO cells after 30 mins by liquid scintillation counting. Type of test: cell-based. In a few lines: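 CHO cells were stably transfected by electroporation with each human α1 subtype. Membranes (70 µg protein) were incubated in 50 mM Tris pH 7.4 with 0.1–0.4 nM [3H]prazosin and competitor (1 pM–1 µM) for 30 min at 25 °C. Nonspecific binding with 10 µM tamsulosin. Filtration and scintillation counting. pKi from 2–3 experiments in duplicate.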
Background: In a radioligand displacement assay an active substance lowers the binding of a labelled ligand.

In test [2] the target is T2, 5-hydroxytryptamine receptor 1A (Homo sapiens, UniProt P08908).
T2 sequence (P08908 whole entry): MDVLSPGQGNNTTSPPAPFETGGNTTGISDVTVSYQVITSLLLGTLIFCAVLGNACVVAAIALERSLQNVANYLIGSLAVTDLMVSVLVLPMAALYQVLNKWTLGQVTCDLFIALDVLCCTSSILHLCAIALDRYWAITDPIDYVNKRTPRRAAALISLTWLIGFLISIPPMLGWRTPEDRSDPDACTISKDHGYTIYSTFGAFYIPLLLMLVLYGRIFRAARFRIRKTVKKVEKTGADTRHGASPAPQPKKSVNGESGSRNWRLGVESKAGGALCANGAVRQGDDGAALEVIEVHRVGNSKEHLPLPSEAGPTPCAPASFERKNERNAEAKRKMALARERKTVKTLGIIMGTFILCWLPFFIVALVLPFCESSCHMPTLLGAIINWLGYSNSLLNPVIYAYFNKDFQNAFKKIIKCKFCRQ
The experiment in a line: Displacement of [3H]8-OH-DPAT from human recombinant 5-HT1A receptor expressed in HeLa cells after 30 mins by liquid scintillation counting. Type of test: cell-based. The method, boiled down:
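HeLa cells stably carrying genomic clone G-21 were grown in DMEM with 10% FCS, then lysed in Tris/EDTA pH 7.4. Membranes (80–90 µg protein) were incubated in 50 mM Tris, 2.5 mM MgCl2, 10 µM pargyline, pH 7.4, with 1 nM [3H]8-OH-DPAT and competitor (1 pM–1 µM) for 30 min at 30 °C, in triplicate. Nonspecific binding with 10 µM 5-HT. pKi from 2–3 experiments.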

For test [3], the target named is T3, Alpha-1B adrenergic receptor (Rattus norvegicus) (UniProt P15823).
T3 sequence (whole entry): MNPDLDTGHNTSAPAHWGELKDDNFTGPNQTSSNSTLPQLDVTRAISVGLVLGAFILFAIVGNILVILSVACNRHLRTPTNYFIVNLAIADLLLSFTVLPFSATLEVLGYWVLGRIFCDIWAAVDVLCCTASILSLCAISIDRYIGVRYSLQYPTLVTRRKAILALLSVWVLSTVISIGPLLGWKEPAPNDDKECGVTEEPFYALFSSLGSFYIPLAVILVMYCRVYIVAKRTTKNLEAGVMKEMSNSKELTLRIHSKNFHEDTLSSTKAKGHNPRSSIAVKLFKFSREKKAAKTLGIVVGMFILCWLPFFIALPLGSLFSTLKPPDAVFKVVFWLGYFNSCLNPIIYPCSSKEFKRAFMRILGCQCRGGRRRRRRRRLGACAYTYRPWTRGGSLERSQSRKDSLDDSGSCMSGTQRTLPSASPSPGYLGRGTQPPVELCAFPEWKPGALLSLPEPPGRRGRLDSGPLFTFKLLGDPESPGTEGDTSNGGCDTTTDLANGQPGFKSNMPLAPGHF
The experiment in a line: Antagonist activity at alpha1B adrenoceptor in Wistar rat spleen assessed as phenylephrine-induced contractions after 30 mins. In a few lines:
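Spleen strips (bisected longitudinally) in Krebs with 4 µM propranolol, 1 g resting tension, 2 h equilibration. Cumulative phenylephrine curves recorded isometrically at 30 min intervals, the first discarded and the second used as control. Antagonist pre-equilibrated 30 min before a repeat agonist curve.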

The species entered for test [4] is Rattus norvegicus. The experiment in a line: Selectivity ratio of Kb for alpha1B adrenoceptor in Wistar rat spleen to Kb for alpha1A adrenoceptor in Wistar rat vas deferans. Type of test: tissue-based.
The target in test [5] is T4, Alpha-1A adrenergic receptor (Homo sapiens, UniProt P35348).
T4 sequence (P35348 whole entry): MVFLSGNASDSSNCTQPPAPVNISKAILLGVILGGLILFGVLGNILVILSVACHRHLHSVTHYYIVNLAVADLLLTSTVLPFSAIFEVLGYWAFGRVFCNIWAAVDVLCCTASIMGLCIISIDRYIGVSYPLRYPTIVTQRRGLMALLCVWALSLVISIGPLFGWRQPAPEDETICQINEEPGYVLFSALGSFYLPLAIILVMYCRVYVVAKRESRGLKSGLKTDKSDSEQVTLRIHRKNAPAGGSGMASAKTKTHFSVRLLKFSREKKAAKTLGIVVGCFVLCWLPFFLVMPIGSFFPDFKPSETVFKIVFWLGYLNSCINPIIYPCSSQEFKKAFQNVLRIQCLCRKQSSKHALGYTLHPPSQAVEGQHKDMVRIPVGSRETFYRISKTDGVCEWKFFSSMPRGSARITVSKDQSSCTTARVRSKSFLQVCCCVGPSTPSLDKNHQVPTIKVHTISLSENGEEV
Put plainly: Displacement of [3H]prazosin from human recombinant alpha1A adrenoceptor expressed in CHO cells after 30 mins by liquid scintillation counting.

What is called Ki is a measure of affinity in units of concentration, obtained from inhibition or displacement. As usually defined, the pKb is −log10 of the Kb, conventionally taken in molar units.

In the case of `COc1ccccc1N1CCN(CC2COC3(CCSCC3)O2)CC1` (stereo not given), the Ki in test [1] is 14.8 nM; in test [2], 9.33 nM; in test [5], 8.51 nM. Besides, in test [3], the pKb was determined as 7.63. Further, the Ratio in test [4] is 1.07.

For the compound `COc1ccccc1N1CCN(CC2COC3(CCN(S(C)(=O)=O)CC3)O2)CC1` (stereo not given), the Ki in test [1] was 23.4 nM; in test [2], 145 nM; in test [5], 18.6 nM. The pKb in test [3] is 7.46. Further, the Ratio in test [4] was determined as 1.12.

In the case of `COc1ccccc1N1CCN(CC2COC3(CCNCC3)O2)CC1` (stereo not given), the values for the Ki in test [1], in test [2] and in test [5] were 37.2 nM, 158 nM and 49 nM, respectively. Also, the pKb in test [3] came out at 7.78. For the same compound, the Ratio in test [4] worked out at 1.09.

The values above are taken from ChEMBL document CHEMBL3351355, “Structure-affinity/activity relationships of 1,4-dioxa-spiro[4.5]decane based ligands at α1 and 5-HT1A receptors” (Eur J Med Chem, 2014).
